Test results taken from ChEMBL document CHEMBL1156815, “Synthesis and opioid activity of enantiomeric N-substituted 2,3,4,4a,5,6,7,7a-octahydro-1H-benzofuro[3,2-e]isoquinolines” (J Med Chem, 2010).

Assays:
Rattus norvegicus = species: Rattus norvegicus; experiment: Selectivity index, ratio of Ki for rat brain sigma2 receptor to Ki for rat brain sigma1 receptor
Homo sapiens [1] = species: Homo sapiens; experiment: Selectivity index, ratio of Ki for human delta opioid receptor to human mu opioid receptor
Homo sapiens [2] = species: Homo sapiens; experiment: Selectivity index, ratio of Ki for human kappa opioid receptor to human mu opioid receptor
[3] = molecular target: T1, Kappa-type opioid receptor (Homo sapiens, UniProt P41145); experiment: biochemical; type: cell-based, CHO
T1 sequence (P41145 whole entry): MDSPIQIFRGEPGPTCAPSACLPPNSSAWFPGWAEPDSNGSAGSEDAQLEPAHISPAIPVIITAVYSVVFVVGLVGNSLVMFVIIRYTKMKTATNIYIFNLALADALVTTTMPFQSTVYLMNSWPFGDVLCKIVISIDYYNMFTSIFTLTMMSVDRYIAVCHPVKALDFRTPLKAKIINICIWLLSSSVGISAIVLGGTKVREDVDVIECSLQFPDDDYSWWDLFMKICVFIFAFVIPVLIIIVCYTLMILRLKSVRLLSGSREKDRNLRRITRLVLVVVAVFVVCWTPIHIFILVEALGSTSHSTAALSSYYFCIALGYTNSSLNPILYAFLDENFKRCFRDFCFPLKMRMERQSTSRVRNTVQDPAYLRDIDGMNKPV

[4] = molecular target: T2, Delta-type opioid receptor (Homo sapiens, UniProt P41143); experiment: Displacement of [125I]OXY from human delta opioid receptor expressed in CHO cells; type: cell-based
T2 sequence (P41143 whole entry): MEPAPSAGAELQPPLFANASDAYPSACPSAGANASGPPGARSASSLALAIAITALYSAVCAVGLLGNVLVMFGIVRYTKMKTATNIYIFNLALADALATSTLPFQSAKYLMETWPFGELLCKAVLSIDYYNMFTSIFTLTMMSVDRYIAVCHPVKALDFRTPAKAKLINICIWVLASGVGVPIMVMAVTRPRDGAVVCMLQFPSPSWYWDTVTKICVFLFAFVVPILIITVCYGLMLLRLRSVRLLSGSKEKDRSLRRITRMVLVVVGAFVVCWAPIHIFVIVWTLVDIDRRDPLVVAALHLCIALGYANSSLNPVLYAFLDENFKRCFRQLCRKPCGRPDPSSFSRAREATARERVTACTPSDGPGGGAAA

[5] = molecular target: Sigma non-opioid intracellular receptor 1 (Rattus norvegicus, UniProt Q9R0C9); experiment: Displacement of [3H](+)-pentazocine from sigma1 receptor in rat brain homogenate; type: tissue-based
Chain of Sigma non-opioid intracellular receptor 1 (Q9R0C9 whole entry): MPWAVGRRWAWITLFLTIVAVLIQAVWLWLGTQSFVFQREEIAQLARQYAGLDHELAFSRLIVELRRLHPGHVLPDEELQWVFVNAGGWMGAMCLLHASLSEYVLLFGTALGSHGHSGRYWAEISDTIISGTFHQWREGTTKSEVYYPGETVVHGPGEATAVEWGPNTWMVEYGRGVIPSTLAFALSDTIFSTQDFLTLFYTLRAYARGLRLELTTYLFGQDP
How it was run: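 Rat brain homogenate binding. Nonspecific binding defined with haloperidol. Means ± SEM from replicate assays.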

Mu-type opioid receptor [6] = molecular target: T3, Mu-type opioid receptor (Homo sapiens, UniProt P35372); experiment: biochemical; type: cell-based, CHO
T3 sequence (P35372 whole entry): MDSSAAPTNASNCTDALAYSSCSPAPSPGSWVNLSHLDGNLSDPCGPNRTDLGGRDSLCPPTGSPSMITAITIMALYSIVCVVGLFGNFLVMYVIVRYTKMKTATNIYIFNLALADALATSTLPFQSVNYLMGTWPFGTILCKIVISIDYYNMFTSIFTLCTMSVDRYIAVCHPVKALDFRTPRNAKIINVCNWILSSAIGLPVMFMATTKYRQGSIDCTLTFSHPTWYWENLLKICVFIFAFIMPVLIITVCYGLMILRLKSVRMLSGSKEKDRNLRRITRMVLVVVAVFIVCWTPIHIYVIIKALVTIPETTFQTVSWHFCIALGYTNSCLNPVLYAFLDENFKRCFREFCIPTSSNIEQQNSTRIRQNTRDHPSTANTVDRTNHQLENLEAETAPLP

[7] = Displacement of [3H]di-O-tolyguanidine from sigma2 receptor in rat brain homogenate; type: tissue-based
[8] = molecular target: T1, Kappa-type opioid receptor; conditions: CHO
Mu-type opioid receptor [9] = molecular target: T3, Mu-type opioid receptor; conditions: CHO
[10] = Binding affinity to sigma receptor
[11] = molecular target: T2, Delta-type opioid receptor; experiment: Agonist activity at human delta opioid receptor expressed in CHO cells assessed as stimulation of [35S]GTPgammaS binding relative to 500 nM SNC80; type: functional, cell-based
How it was run: (§1)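 [35S]GTPgammaS binding stimulation at the delta receptor, n = 3, reported with SD.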

[12] = molecular target: T2, Delta-type opioid receptor; experiment: Agonist activity at human delta opioid receptor expressed in CHO cells assessed as stimulation of [35S]GTPgammaS binding; type: functional, cell-based; how it was run: as §1
[13] = molecular target: T2, Delta-type opioid receptor; experiment: Binding affinity to human delta opioid receptor expressed in CHO cells; type: cell-based
Mu-type opioid receptor [14] = molecular target: T3, Mu-type opioid receptor; experiment: Binding affinity to human mu opioid receptor expressed in CHO cells; type: cell-based
[15] = molecular target: T1, Kappa-type opioid receptor; conditions: CHO; remark: listed apart in the source
Mu-type opioid receptor [16] = molecular target: T3, Mu-type opioid receptor; conditions: CHO; remark: listed apart in the source
[17] = molecular target: T2, Delta-type opioid receptor; conditions: CHO

Structure (SMILES)	Ratio Ki (Homo sapiens [2])	Ki [3] [nM]	Ki [4] [nM]	Ki [5] [nM]	Ki (Mu-type opioid receptor [6]) [nM]	Ki [7] [nM]	also measured
COc1cccc2c1O[C@H]1CCC[C@H]3CN(C)CC[C@@]231 (stereo in doubt; (-)-3a) [listing 1 of 2 here]	15	–	–	–	–	–	Ratio Ki (Rattus norvegicus): < 0.7; Ratio Ki (Homo sapiens [1]): 41
COc1cccc2c1O[C@H]1CCC[C@H]3CN(CC4CC4)CC[C@@]231 (stereo in doubt; (+)-3b) [listing 1 of 2 here]	–	> 10000	> 10000	62	> 10000	4370	–
COc1cccc2c1O[C@H]1CCC[C@H]3CN(CCc4ccccc4)CC[C@@]231 (stereo in doubt; (+)-3c) [listing 1 of 2 here]	–	1140	8390	278	145	2550	–
C=CCN1CC[C@]23c4c5ccc(O)c4O[C@H]2C(=O)CC[C@@]3(O)[C@H]1C5 [NALOXONE]	–	–	–	–	–	> 10000	–
Oc1cccc2c1O[C@H]1CCC[C@H]3CN(CC4CC4)CC[C@@]231 (stereo in doubt; (+)-1b) [listing 1 of 2 here]	–	699	> 10000	201	1330	1030	–
CN1CC[C@]23c4cccc(O)c4O[C@H]2CCC[C@H]3C1 (stereo in doubt; (-)-1a) [listing 1 of 2 here]	–	–	–	–	–	–	Ke [8]: 80 nM; ED50 (Mu-type opioid receptor [9]): 19 nM
Oc1cccc2c1O[C@H]1CCC[C@H]3CN(CCc4ccccc4)CC[C@@]231 (stereo in doubt; (-)-1c) [listing 1 of 2 here]	–	15	6	239	0.3	5380	–
COc1cccc2c1O[C@H]1CCC[C@H]3CN(C)CC[C@@]231 (stereo in doubt; (+)-3a) [listing 1 of 2 here]	0.95	–	–	–	–	–	Ratio Ki (Rattus norvegicus): > 15
CN1CC[C@]23c4cccc(O)c4O[C@H]2CCC[C@H]3C1 (stereo in doubt; (-)-1a) [listing 2 of 2 here]	–	14	44	> 10000	–	> 10000	–
COc1cccc2c1O[C@H]1CCC[C@H]3CN(C)CC[C@@]231 (stereo in doubt; (-)-3a) [listing 2 of 2 here]	–	3470	9750	> 10000	236	7480	–
Oc1cccc2c1O[C@H]1CCC[C@H]3CN(CC4CC4)CC[C@@]231 (racemic)	–	–	–	–	–	–	Ki [10]: 21 nM
COc1cccc2c1O[C@H]1CCC[C@H]3CN(CCc4ccccc4)CC[C@@]231 (stereo in doubt; (-)-3c) [listing 1 of 2 here]	77	–	–	–	–	–	Ratio Ki (Rattus norvegicus): 5.8; Ratio Ki (Homo sapiens [1]): 20
COc1cccc2c1O[C@H]1CCC[C@H]3CN(C)CC[C@@]231 (stereo in doubt; (+)-3a) [listing 2 of 2 here]	–	7230	> 10000	658	7610	> 10000	–
Oc1cccc2c1O[C@H]1CCC[C@H]3CN(CCc4ccccc4)CC[C@@]231 (stereo in doubt; (+)-1c) [listing 1 of 2 here]	–	1240	5000	131	275	263	–
CN1CC[C@]23c4cccc(O)c4O[C@H]2CCC[C@@H]3C1 (stereo in doubt; (+)-5)	–	–	–	–	–	–	Ki ([3]; cho): > 10000 nM; Ki ([4]; cho): > 10000 nM
CC(C)=CCN1CC[C@@]2(C)c3cc(O)ccc3C[C@@H]1[C@@H]2C	–	–	–	–	–	56	–
COc1cccc2c1O[C@H]1CCC[C@H]3CN(CC4CC4)CC[C@@]231 (stereo in doubt; (-)-3b) [listing 1 of 2 here]	–	41	544	285	30	3270	–

Structure (SMILES)	Ratio Ki (Homo sapiens [2])	Ki [3] [nM]	Ki [4] [nM]	Ki [5] [nM]	Ki (Mu-type opioid receptor [6]) [nM]	Ki [7] [nM]	also measured
COc1cccc2c1O[C@H]1CCC[C@@H]3CN(C)CC[C@@]231 (stereo in doubt; (-)-4) [listing 1 of 2 here]	–	565	1050	–	27	–	–
COc1cccc2c1O[C@H]1CCC[C@H]3CN(CCc4ccccc4)CC[C@@]231 (stereo in doubt; (+)-3c) [listing 2 of 2 here]	7.9	–	–	–	–	–	Ratio Ki (Rattus norvegicus): 9.2; Ratio Ki (Homo sapiens [1]): 58
COc1cccc2c1O[C@H]1CCC[C@H]3CN(CC4CC4)CC[C@@]231 (stereo in doubt; (-)-3b) [listing 2 of 2 here]	1.4	–	–	–	–	–	Ratio Ki (Rattus norvegicus): 11; Ratio Ki (Homo sapiens [1]): 18
COc1cccc2c1O[C@H]1CCC[C@H]3CN(CC4CC4)CC[C@@]231 (stereo in doubt; (+)-3b) [listing 2 of 2 here]	–	–	–	–	–	–	Ratio Ki (Rattus norvegicus): 71
COc1cccc2c1O[C@H]1CCC[C@H]3CN(CCc4ccccc4)CC[C@@]231 (stereo in doubt; (-)-3c) [listing 2 of 2 here]	–	1850	490	560	24	3270	–
CN1CC[C@]23c4cccc(O)c4O[C@H]2CCC[C@H]3C1 (stereo in doubt; (+)-1a)	–	6900	> 10000	2010	–	–	–
CC(C)=CCN1CC[C@]2(C)c3cc(O)ccc3C[C@H]1[C@H]2C [(+)-PENTAZOCINE]	–	–	–	–	–	1360	–
Oc1cccc2c1O[C@H]1CCC[C@H]3CN(CCc4ccccc4)CC[C@@]231 (stereo in doubt; (+)-1c) [listing 2 of 2 here]	4.5	–	–	–	–	–	Ratio Ki (Rattus norvegicus): 2; Ratio Ki (Homo sapiens [1]): 18
COc1cccc2c1O[C@H]1CCC[C@@H]3CN(C)CC[C@@]231 (stereo in doubt; (+)-4) [listing 1 of 2 here]	–	1850	> 10000	–	> 10000	–	–
Oc1cccc2c1O[C@H]1CCC[C@H]3CN(CCc4ccccc4)CC[C@@]231 (stereo in doubt; (-)-1c) [listing 2 of 2 here]	50	–	–	–	–	–	Ratio Ki (Rattus norvegicus): 23; Ke [8]: 130 nM; Ratio Ki (Homo sapiens [1]): 20; Emax [11]: 64%; ED50 (Mu-type opioid receptor [9]): 10 nM; ED50 [12]: 148 nM
Oc1cccc2c1O[C@H]1CCC[C@H]3CN(CC4CC4)CC[C@@]231 (stereo in doubt; (-)-1b) [listing 1 of 2 here]	–	0.1	2	399	0.08	> 10000	Kd [13]: 20 nM; Kd (Mu-type opioid receptor [14]): 0.22 nM
COc1cccc2c1O[C@H]1CCC[C@@H]3CN(C)CC[C@@]231 (stereo in doubt; (+)-4) [listing 2 of 2 here]	< 0.19	–	–	–	–	–	–
Oc1cccc2c1O[C@H]1CCC[C@H]3CN(CC4CC4)CC[C@@]231 (stereo in doubt; (+)-1b) [listing 2 of 2 here]	0.53	–	–	–	–	–	Ratio Ki (Rattus norvegicus): 5.1
COc1cccc2c1O[C@H]1CCC[C@@H]3CN(C)CC[C@@]231 (stereo in doubt; (-)-4) [listing 2 of 2 here]	21	–	–	–	–	–	Ratio Ki (Homo sapiens [1]): 39
C[C@@H](NC(=O)[C@@H](N)Cc1ccc(O)cc1)C(=O)NCC(=O)N(C)[C@@H](Cc1ccccc1)C(=O)NCCO	–	–	–	–	–	–	ED50 [15]: 8940 nM
Oc1cccc2c1O[C@H]1CCC[C@H]3CN(CC4CC4)CC[C@@]231 (stereo in doubt; (-)-1b) [listing 2 of 2 here]	1.3	–	–	–	–	–	Ratio Ki (Rattus norvegicus): > 25; Ratio Ki (Homo sapiens [1]): 25; ED50 [15]: 2.3 nM; Ke (Mu-type opioid receptor [16]): 0.22 nM; Ke [17]: 20 nM
CN1CC[C@]23c4cccc(O)c4O[C@H]2CCC[C@@H]3C1 (stereo in doubt; (-)-5)	–	> 10000	> 10000	–	–	–	–
